Reference: ChEMBL document CHEMBL1155306, “Inhibitors of HIV-1 attachment. Part 3: A preliminary survey of the effect of structural variation of the benzamide moiety on antiviral activity” (Bioorg Med Chem Lett, 2009)

Experiments:
[1] = test system: Human immunodeficiency virus 1; test: Antiviral activity against HIV1 infected human HeLa67 cells coexpressing JRFL-LUCENV after 3 days by luciferase reporter assay; format: functional, organism-based; settings: Human immunodeficiency virus 1, HeLa67, 72 h
Procedure, shortened: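 JRFL-Luc ΔEnv pseudotyped virus, titered by serial dilution on HeLa67 cells (CD4+/CCR5+). Fourfold serial dilutions of compound added to infected cells at the time of infection. Luciferase activity read after three days and compared with no-compound controls to derive EC50. Values are means of two or more experiments.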

[2] = Cytotoxicity against human HeLa67 cell after 3 days by XTT assay; format: cell-based; settings: HeLa67 cells
Procedure, shortened: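 HeLa67 cells treated in parallel with the antiviral assay. Viability read by XTT three days after compound addition. Values are means of two or more experiments unless noted otherwise.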

| Compound | EC50 [1] [µM] | CC50 at 72 h [2] [µM] |
| --- | --- | --- |
| O=C(C(=O)N1CCN(C(=O)c2ccccc2Cl)CC1)c1c[nH]c2ccccc12 | 35 | > 300 |
| O=C(C(=O)N1CCN(C(=O)c2ccccn2)CC1)c1c[nH]c2ccccc12 | 1.55 | > 300 |
| O=C(C(=O)N1CCN(C(=O)c2cc[nH]n2)CC1)c1c[nH]c2cccc(F)c12 | 0.0718 | > 300 |
| CCCc1ccc(C(=O)N2CCN(C(=O)C(=O)c3c[nH]c4ccccc34)CC2)cc1 | 82 | 48 |
| O=C(C(=O)N1CCN(C(=O)c2cscn2)CC1)c1c[nH]c2cccc(F)c12 | 0.0087 | > 250 |
| O=C(C(=O)N1CCN(C(=O)c2ccco2)CC1)c1c[nH]c2cccc(F)c12 | 0.0054 | > 300 |
| O=C(C(=O)N1CCN(C(=O)c2ccccc2)CC1)c1c[nH]c2cccc(F)c12 |  | > 300 |
| O=C(C(=O)N1CCN(C(=O)c2ccccn2)CC1)c1c[nH]c2cccc(F)c12 | 0.0045 | > 300 |
| O=C(C(=O)N1CCN(C(=O)c2ccc(Cl)cc2Cl)CC1)c1c[nH]c2ccccc12 | 37 | 111 |
| O=C(C(=O)N1CCN(C(=O)c2ccc(O)cc2)CC1)c1c[nH]c2ccccc12 | 2.49 | 136 |
| O=C(C(=O)N1CCN(C(=O)c2ccc(F)cc2)CC1)c1c[nH]c2ccccc12 | 8.91 | 280 |
| O=C(C(=O)N1CCN(C(=O)c2ccncc2)CC1)c1c[nH]c2cccc(F)c12 | 0.0237 | > 205 |
| O=C(C(=O)N1CCN(C(=O)c2c(F)cc(F)cc2F)CC1)c1c[nH]c2ccccc12 | > 54 | > 300 |
| O=C(C(=O)N1CCN(C(=O)CC2CCCCC2)CC1)c1c[nH]c2ccccc12 | > 100 | 158 |
| O=C(C(=O)N1CCN(C(=O)c2cc(F)c(F)c(F)c2)CC1)c1c[nH]c2ccccc12 | 55 | > 300 |
| O=C(C(=O)N1CCN(C(=O)c2cccc3ccccc23)CC1)c1c[nH]c2ccccc12 | > 100 | > 300 |
| O=C(C(=O)N1CCN(C(=O)Cc2ccccc2)CC1)c1c[nH]c2cccc(F)c12 | > 50 | > 300 |
| O=C(C(=O)N1CCN(C(=O)c2ccccc2F)CC1)c1c[nH]c2ccccc12 | 0.391 | 101 |
| O=C(C(=O)N1CCN(C(=O)c2cc(F)c(F)cc2F)CC1)c1c[nH]c2ccccc12 | 36.5 | > 300 |
| Cc1ccc(C(=O)N2CCN(C(=O)C(=O)c3c[nH]c4ccccc34)CC2)cc1 | 8.38 | > 99 |

| Compound | EC50 [1] [µM] | CC50 at 72 h [2] [µM] |
| --- | --- | --- |
| O=C(C(=O)N1CCN(C(=O)c2cccc(F)c2)CC1)c1c[nH]c2ccccc12 | 2.76 | 200 |
| O=C(C(=O)N1CCN(C(=O)c2ccccc2Br)CC1)c1c[nH]c2ccccc12 | 10.5 | > 300 |
| COc1ccccc1C(=O)N1CCN(C(=O)C(=O)c2c[nH]c3ccccc23)CC1 | > 10 | > 300 |
| O=C(C(=O)N1CCN(C(=O)c2occc2Br)CC1)c1c[nH]c2cccc(F)c12 | 0.0014 | 236 |
| O=C(C(=O)N1CCN(C(=O)c2sccc2Br)CC1)c1c[nH]c2cccc(F)c12 | 0.0032 | 69.7 |
| CN(C)c1ccccc1C(=O)N1CCN(C(=O)C(=O)c2c[nH]c3ccccc23)CC1 | > 0.5 | 89 |
| O=C(C(=O)N1CCN(C(=O)c2ccsc2)CC1)c1c[nH]c2cccc(F)c12 | 0.0004 | > 300 |
| Cc1ccncc1C(=O)N1CCN(C(=O)C(=O)c2c[nH]c3ccccc23)CC1 | 86.5 | > 300 |
| CN(C)c1ccc(C(=O)N2CCN(C(=O)C(=O)c3c[nH]c4ccccc34)CC2)cc1 | > 100 | > 300 |
| O=C(C(=O)N1CCN(C(=O)c2ccc(Cl)cc2)CC1)c1c[nH]c2ccccc12 | 65.8 | 92 |
| O=C(C(=O)N1CCN(C(=O)c2cccc(Cl)c2Cl)CC1)c1c[nH]c2ccccc12 | 18 | 235 |
| O=C(C(=O)N1CCN(C(=O)c2ccoc2)CC1)c1c[nH]c2cccc(F)c12 | 0.0204 | > 300 |
| Cc1ccsc1C(=O)N1CCN(C(=O)C(=O)c2c[nH]c3cccc(F)c23)CC1 | 0.0173 | 260 |
| COc1cccc(C(=O)N2CCN(C(=O)C(=O)c3c[nH]c4ccccc34)CC2)c1 | > 56 | > 300 |
| O=C(C(=O)N1CCN(C(=O)c2sccc2Cl)CC1)c1c[nH]c2cccc(F)c12 | 0.0119 | 50.5 |
| Cc1nc(C(=O)N2CCN(C(=O)C(=O)c3c[nH]c4cccc(F)c34)CC2)cs1 | 0.0228 | > 300 |
| O=C(C(=O)N1CCN(C(=O)c2cccnc2)CC1)c1c[nH]c2cccc(F)c12 | 0.154 | > 300 |
| O=C(C(=O)N1CCN(C(=O)c2ccno2)CC1)c1c[nH]c2cccc(F)c12 | 0.156 | > 300 |
| O=C(C(=O)N1CCN(C(=O)c2cccs2)CC1)c1c[nH]c2cccc(F)c12 | 0.0007 | > 300 |
| N#Cc1ccoc1C(=O)N1CCN(C(=O)C(=O)c2c[nH]c3cccc(F)c23)CC1 | 0.007 | 187 |

| Compound | EC50 [1] [µM] | CC50 at 72 h [2] [µM] |
| --- | --- | --- |
| O=C(C(=O)N1CCN(C(=O)c2cccc(Br)c2)CC1)c1c[nH]c2ccccc12 | 6.7 | 76 |
| O=C(C(=O)N1CCN(C(=O)c2cccc(Cl)c2)CC1)c1c[nH]c2ccccc12 | 17.5 | 117 |
| CN(C)c1cccc(C(=O)N2CCN(C(=O)C(=O)c3c[nH]c4ccccc34)CC2)c1 | > 0.5 | 230 |
| O=C(C(=O)N1CCN(C(=O)c2c[nH]cn2)CC1)c1c[nH]c2cccc(F)c12 | 1.23 | > 300 |
| COc1ccc(C(=O)N2CCN(C(=O)C(=O)c3c[nH]c4ccccc34)CC2)cc1 | 30.2 | 129 |
| O=C(C(=O)N1CCN(C(=O)c2cccnc2)CC1)c1c[nH]c2ccccc12 | 4.2 | > 300 |
| O=C(C(=O)N1CCN(C(=O)c2ccc(Br)cc2)CC1)c1c[nH]c2ccccc12 | 30 | > 240 |
| O=C(C(=O)N1CCN(C(=O)Cc2ccccc2)CC1)c1c[nH]c2ccccc12 | > 100 | > 300 |
| CC(C)(C)c1ccc(C(=O)N2CCN(C(=O)C(=O)c3c[nH]c4ccccc34)CC2)cc1 | 9 | 31 |
| O=C(C(=O)N1CCN(C(=O)c2cccc(Cl)c2F)CC1)c1c[nH]c2ccccc12 | 3.5 | > 300 |
| O=C(C(=O)N1CCN(C(=O)c2occc2Cl)CC1)c1c[nH]c2cccc(F)c12 | 0.0031 | 250 |
| O=C(C(=O)N1CCN(C(=O)c2ccc(F)cc2F)CC1)c1c[nH]c2ccccc12 | 6 | > 300 |
| O=C(C(=O)N1CCN(C(=O)c2ccccc2O)CC1)c1c[nH]c2ccccc12 | 3.65 | 194 |
| O=C(C(=O)N1CCN(C(=O)c2cc(F)c(F)c(F)c2F)CC1)c1c[nH]c2ccccc12 | > 100 | > 300 |
| O=C(C(=O)N1CCN(C(=O)c2ccc(F)c(F)c2)CC1)c1c[nH]c2ccccc12 | 8.3 | > 300 |
| O=C(C(=O)N1CCN(C(=O)c2ccc(Cl)c(Cl)c2)CC1)c1c[nH]c2ccccc12 | 14.5 | 123 |
| O=C(C(=O)N1CCN(C(=O)C2CCCCC2)CC1)c1c[nH]c2ccccc12 | 3.5 | > 300 |
| O=C(C(=O)N1CCN(C(=O)c2c(F)cccc2F)CC1)c1c[nH]c2ccccc12 | 6.7 | > 300 |
